Source: PubChem BioAssay AID493104 (Broad Institute, 2011)

These compounds were tested on Vibrio harveyi BB721 quorum sensing luminescence, 9 h (assay: V. harveyi downstream QS pathway luminescence inhibition – strain BB721 constitutive-on, dry powder, counter-screen for AI-2 quorum sensing inhibitor project, dose response (AID 493104)).
Summary of the method: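 Buffer or medium: AB (autoinducer bioassay) medium. Material: V. harveyi BB721, constitutive-on quorum sensing strain. Times: 9 h exposure, 30 °C.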

| Structure (SMILES) | AC50 [µM] |
| --- | --- |
| O=C1C=C/C(=C/Br)O1 | 6.43 |
| Cc1cccc(NS(=O)(=O)c2ccc(Oc3ccccc3)cc2)n1 | 12.4 |
| COc1cc(NC(=O)CN2C(=O)NC(c3ccccc3)(c3ccccc3)C2=O)cc(OC)c1 | 0.919 |
| CCc1ccc(S(=O)(=O)Nc2ccc(Br)cn2)cc1 | 11.9 |
| C=Cn1c(C(=O)O)ccc1-c1ccc(CC)cc1 | 13.8 |
